Results as given in ChEMBL document CHEMBL5724801, “EUbOPEN Chemogenomics Library - Multiplex” (2024).
Several values for one entry are separate records, joined by “and”; a condition that tells them apart may be missing. Equal entries are not always repeated.

Tested on: U2OS
Assay: Multiplex assay against U2OS
Type: toxicity, cell-based
Conditions: human
Method in brief: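 Values for tubulin, mitochondrial-mass and membrane-permeability phenotypes are per cents of cells with healthy nuclei. These cells were identified by CellPathfinder machine-learning gating of live cells that had been stained at seeding with Hoechst33342, BioTracker Green Microtubule Cytoskeleton Dye, MitoTracker Red and Annexin V Alexa Fluor 680 and imaged on a CQ1 microscope at 37°C and 5% CO2 after compound addition. The gating first set Hoechst high-intensity objects apart from normal cells, then split normal cells into healthy, pyknosed or fragmented nuclei, and pyknosed cells into mitotic or apoptotic.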

[1] = 12 h, 1 µM, compound concentration 1 uM
[2] = 12 h, 10 µM, compound concentration 10 uM
[3] = 24 h, 1 µM, compound concentration 1 uM
[4] = 24 h, 10 µM, compound concentration 10 uM
[5] = 48 h, 1 µM, compound concentration 1 uM
[6] = 48 h, 10 µM, compound concentration 10 uM

## Cc1sc2c(c1C)C(c1ccc(Cl)cc1)=N[C@H](CC(=O)OC(C)(C)C)c1nnc(C)n1-2
[1]
  Population Apoptotic (%): 81% and 71%
  Population Fragmented Nuclei (%): 28% and 16%
  Population Healthy Nuclei (%): 63% and 77%
  Population Hoechst High Intensity Objects (%): 2% and 4%
  Population Membrane Permeable-Phenotype (%): 7%
  Population Mitochondria Different-Phenotype (%): 4% and 2%
  Population Mitotic Cells (%): 18% and 28%
  Population Normal (%): 97% and 95%
  Population Pyknosed Nuclei (%): 8% and 6%
  Population Tubulin-Different-Phenotype (%): 4%
  Total Cell Count: 256 and 120
[2]
  Population Apoptotic (%): 51% and 90%
  Population Fragmented Nuclei (%): 32% and 22%
  Population Healthy Nuclei (%): 56% and 68%
  Population Hoechst High Intensity Objects (%): 2% and 0%
  Population Mitochondria Different-Phenotype (%): 35% and 24%
  Population Normal (%): 97% and 100%
  Population Pyknosed Nuclei (%): 11% and 8%
  Total Cell Count: 240 and 118
[3]
  Population Apoptotic (%): 77% and 75%
  Population Fragmented Nuclei (%): 22% and 20%
  Population Healthy Nuclei (%): 69% and 70%
  Population Hoechst High Intensity Objects (%): 0% and 3%
  Population Membrane Permeable-Phenotype (%): 5%
  Population Mitochondria Different-Phenotype (%): 1% and 2%
  Population Mitotic Cells (%): 22% and 25%
  Population Normal (%): 99% and 96%
  Population Pyknosed Nuclei (%): 7% and 8%
  Population Tubulin-Different-Phenotype (%): 1% and 2%
  Total Cell Count: 280 and 149
[4]
  Population Apoptotic (%): 83% and 76%
  Population Fragmented Nuclei (%): 29% and 24%
  Population Healthy Nuclei (%): 57% and 65%
  Population Hoechst High Intensity Objects (%): 2% and 0%
  Population Membrane Permeable-Phenotype (%): 17% and 7%
  Population Mitochondria Different-Phenotype (%): 17% and 25%
  Population Mitotic Cells (%): 16% and 23%
  Population Normal (%): 97% and 99%
  Population Pyknosed Nuclei (%): 13% and 10%
  Population Tubulin-Different-Phenotype (%): 8% and 3%
  Total Cell Count: 280 and 130
[5]
  Population Apoptotic (%): 77% and 96%
  Population Fragmented Nuclei (%): 20% and 21%
  Population Healthy Nuclei (%): 72% and 64%
  Population Hoechst High Intensity Objects (%): 1% and 3%
  Population Membrane Permeable-Phenotype (%): 5% and 7%
  Population Mitochondria Different-Phenotype (%): 2% and 7%
  Population Normal (%): 98% and 96%
  Population Pyknosed Nuclei (%): 6% and 14%
  Population Tubulin-Different-Phenotype (%): 2% and 5%
  Total Cell Count: 415 and 228
[6]
  Population Apoptotic (%): 86% and 89%
  Population Fragmented Nuclei (%): 23% and 20%
  Population Healthy Nuclei (%): 57% and 68%
  Population Hoechst High Intensity Objects (%): 2% and 1%
  Population Membrane Permeable-Phenotype (%): 11%
  Population Mitochondria Different-Phenotype (%): 7% and 8%
  Population Mitotic Cells (%): 13% and 10%
  Population Normal (%): 97% and 98%
  Population Pyknosed Nuclei (%): 18% and 11%
  Population Tubulin-Different-Phenotype (%): 5% and 3%
  Total Cell Count: 342 and 174

## O=C1c2c(Br)c(Br)c(Br)c(Br)c2C(=O)N1c1ncc[nH]1
[1]
  Population Apoptotic (%): 34.38% and 22.22%
  Population Fragmented Nuclei (%): 2.78% and 4.62%
  Population Healthy Nuclei (%): 88.33% and 79.77%
  Population Hoechst High Intensity Objects (%): 0%
  Population Membrane Permeable-Phenotype (%): 2.52% and 6.52%
  Population Mitochondria Different-Phenotype (%): 0.94% and 6.52%
  Population Mitotic Cells (%): 65.62% and 77.78%
  Population Normal (%): 100%
  Population Pyknosed Nuclei (%): 8.89% and 15.61%
  Population Tubulin-Different-Phenotype (%): 1.26% and 0.72%
  Total Cell Count: 360 and 173
[2]
  Population Apoptotic (%): 30.95% and 44.44%
  Population Fragmented Nuclei (%): 1.83% and 1.43%
  Population Healthy Nuclei (%): 88.58% and 85.71%
  Population Hoechst High Intensity Objects (%): 0%
  Population Membrane Permeable-Phenotype (%): 0.77% and 1.67%
  Population Mitochondria Different-Phenotype (%): 0% and 5%
  Population Mitotic Cells (%): 69.05% and 55.56%
  Population Normal (%): 100%
  Population Pyknosed Nuclei (%): 9.59% and 12.86%
  Population Tubulin-Different-Phenotype (%): 0.77% and 0.83%
[3]
  Population Apoptotic (%): 47.37% and 28.12%
  Population Fragmented Nuclei (%): 1.69% and 4.85%
  Population Healthy Nuclei (%): 90.27% and 81.06%
  Population Hoechst High Intensity Objects (%): 0.21% and 0%
  Population Membrane Permeable-Phenotype (%): 1.17% and 4.35%
  Population Mitochondria Different-Phenotype (%): 0.47% and 3.8%
  Population Mitotic Cells (%): 52.63% and 71.88%
  Population Normal (%): 99.79% and 100%
  Population Pyknosed Nuclei (%): 8.03% and 14.1%
  Population Tubulin-Different-Phenotype (%): 1.41% and 1.63%
  Total Cell Count: 474 and 227
[4]
  Population Apoptotic (%): 43.1% and 37.93%
  Population Fragmented Nuclei (%): 1.95% and 1.6%
  Population Healthy Nuclei (%): 88.62% and 82.89%
  Population Hoechst High Intensity Objects (%): 0%
  Population Membrane Permeable-Phenotype (%): 0.73% and 3.87%
  Population Mitochondria Different-Phenotype (%): 0% and 3.87%
  Population Mitotic Cells (%): 56.9% and 62.07%
  Population Normal (%): 100%
  Population Pyknosed Nuclei (%): 9.43% and 15.51%
  Population Tubulin-Different-Phenotype (%): 0% and 0.65%
[5]
  Population Apoptotic (%): 46.91% and 35.59%
  Population Fragmented Nuclei (%): 2.45% and 2.79%
  Population Healthy Nuclei (%): 88.91% and 82.23%
  Population Hoechst High Intensity Objects (%): 0%
  Population Membrane Permeable-Phenotype (%): 1.56% and 1.23%
  Population Mitochondria Different-Phenotype (%): 0.24% and 3.09%
  Population Mitotic Cells (%): 53.09% and 64.41%
  Population Normal (%): 100%
  Population Pyknosed Nuclei (%): 8.64% and 14.97%
  Population Tubulin-Different-Phenotype (%): 0.84% and 0.31%
  Total Cell Count: 938 and 394
[6]
  Population Apoptotic (%): 50.54% and 55.88%
  Population Fragmented Nuclei (%): 4.81% and 1.63%
  Population Healthy Nuclei (%): 86.74% and 87.25%
  Population Hoechst High Intensity Objects (%): 0%
  Population Membrane Permeable-Phenotype (%): 0.31% and 3.37%
  Population Mitochondria Different-Phenotype (%): 0% and 1.12%
  Population Mitotic Cells (%): 49.46% and 44.12%
  Population Normal (%): 100%
  Population Pyknosed Nuclei (%): 8.45% and 11.11%
  Population Tubulin-Different-Phenotype (%): 0.31% and 1.87%
